{"source": "paper PMC4142700", "about": "(The Prostate, 2010)", "key": {"[1]": {"tested_on": "castrate-resistant prostate cancer (CRPC)", "assay": "Clinical outcome", "type": "in vivo, patients", "procedure,_shortened": "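Oral 2DG, aqueous solution formulated at 100 mg/ml in water, given daily on days 1–14 of 21-day cycles. Dose cohorts were 30, 45 and 60 mg/kg. Each dose was given 1 hr before breakfast, followed by a ~50 ml water rinse of the dosing container. Patients with CRPC were followed for PSA and radiographic disease status across cycles.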"}, "[2]": {"tested_on": "prostate cancer cells", "settings": "cited from earlier work"}, "[3]": {"assay": "Pharmacokinetics of 2DG in plasma", "type": "in vivo, patients", "procedure,_shortened": "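Blood samples (5 ml each) were drawn predose, hourly to 6 hr after oral 2DG on cycle 1 day 1, at 24 and 48 hr after cycle 1 day 1, and again on cycle 2 day 1. Plasma extracts were derivatized to 2-aminobenzoic acid derivatives, and 2DG was quantified by HPLC with fluorometric detection.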"}, "[4]": {"type": "in vivo, patients"}, "[5]": {"tested_on": "p62", "assay": "p62 protein in peripheral blood mononuclear cells by Western blot", "type": "in vivo, patients", "settings": "PBMCs, immunoblot, normalized to α-tubulin", "procedure,_shortened": "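PBMCs were collected from six patients at baseline, 4 hr and 24 hr. Extracts were prepared in Laemmli buffer, resolved by SDS–PAGE and transferred to PVDF. Blots were probed for p62 and α-tubulin, then detected with HRP secondary antibody and ECL. Scanned bands were quantified by optical density, and p62 was normalized to α-tubulin.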"}, "[6]": {"tested_on": "FDG uptake", "assay": "FDG-PET imaging at baseline and day 2: effect of 2DG on FDG uptake", "type": "in vivo, patients", "procedure,_shortened": "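FDG-PET scans were taken at baseline, cycle 1 day 2 and cycle 2 day 15, with 2DG given orally on days 1–14 of 21-day cycles. FDG uptake was expressed as SUV at a selected tumor site divided by liver SUV, with liver serving as the control. Baseline and day 2 ratios were compared in nine patients.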"}, "[7]": {"settings": "cycle 1, 30 mg/kg/day oral, n = 3, mean ± SD"}, "[8]": {"settings": "cycle 1, 45 mg/kg/day oral, n = 4, mean ± SD"}, "[9]": {"settings": "cycle 1, 60 mg/kg/day oral, n = 4, mean ± SD"}, "[10]": {"settings": "cycle 2, 30 mg/kg/day oral, n = 3, mean ± SD"}, "[11]": {"settings": "cycle 2, 45 mg/kg/day oral, n = 4, mean ± SD"}, "[12]": {"settings": "cycle 2, 60 mg/kg/day oral, n = 4, mean ± SD"}}, "note": "Where “and” joins values, the source holds several entries; their conditions need not be identical. Equal entries are not always repeated. Entries after “also recorded” stand apart in the source; their conditions may differ.", "data": [{"smiles": "O=CC[C@@H](O)[C@H](O)[C@H](O)CO", "note": "[2DG, 2-deoxyglucose]", "values": [{"measurement": "cycles on study with radiographically stable disease", "setting": "[1]; individual patients with CRPC", "value": "8 cycles and 12 cycles and 21 cycles"}, {"measurement": "declines in PSA", "setting": "[1]; seven patients with prostate cancer who completed study therapy", "value": "no declines"}, {"measurement": "effect in prostate cancer cell lines", "setting": "[2]; autophagy a mechanism of resistance", "value": "cytotoxic effect"}, {"measurement": "effect on prostate cancer cells", "setting": "[2]; preclinical studies", "value": "cytotoxic"}, {"measurement": "AUC", "setting": "[3]; [7]", "value": "821.2±236.2", "unit": "μmol/Lhr"}, {"measurement": "Clearance", "setting": "[3]; [7]", "value": "232.0 ± 63.8", "unit": "mL/h"}, {"measurement": "Cmax", "setting": "[3]; [7]", "value": "277 ± 18.6", "unit": "µM"}, {"measurement": "AUC", "setting": "[3]; [8]", "value": "1107.7±213.3", "unit": "μmol/Lhr"}, {"measurement": "Clearance", "setting": "[3]; [8]", "value": "243.3 ± 49.4", "unit": "mL/h"}, {"measurement": "Cmax", "setting": "[3]; [8]", "value": "449 ± 168", "unit": "µM"}, {"measurement": "AUC", "setting": "[3]; [9]", "value": "2086.2±743.2", "unit": "μmol/Lhr"}, {"measurement": "Clearance", "setting": "[3]; [9]", "value": "185.0 ± 52.6", "unit": "mL/h"}, {"measurement": "AUC", "setting": "[3]; [10]", "value": "751.3 ± 181.7", "unit": "μmol/Lhr"}, {"measurement": "Clearance", "setting": "[3]; [10]", "value": "246.3 ± 56.6", "unit": "mL/h"}, {"measurement": "AUC", "setting": "[3]; [11]", "value": "1087.1 ± 441.8", "unit": "μmol/Lhr"}, {"measurement": "Clearance", "setting": "[3]; [11]", "value": "270.4 ± 126.4", "unit": "mL/h"}, {"measurement": "AUC", "setting": "[3]; [12]", "value": "1226.9 ± 571.2", "unit": "μmol/Lhr"}, {"measurement": "Clearance", "setting": "[3]; [12]", "value": "314.9 ± 108.7", "unit": "mL/h"}, {"measurement": "dose dependence of pharmacokinetics", "setting": "[3]; dose levels 30, 45 and 60 mg/kg", "value": "linear pharmacokinetics; also recorded: linear with dose level"}, {"measurement": "Cmax", "setting": "[3]; human, plasma, po, 30 mg/kg, Cmax, dose level 30 mg/kg oral", "value": 45, "unit": "µg/mL"}, {"measurement": "Cmax", "setting": "[3]; human, plasma, po, 45 mg/kg, Cmax, dose level 45 mg/kg oral", "value": 73.7, "unit": "µg/mL"}, {"measurement": "Cmax", "setting": "[3]; human, plasma, po, 60 mg/kg, Cmax, dose level 60 mg/kg oral", "value": 122, "unit": "µg/mL"}, {"measurement": "blood concentrations reached", "setting": "[3]; single agent, highest concentrations reached in this study", "value": 700, "unit": "µM"}, {"measurement": "dose-limiting toxicity", "setting": "[4]; human, in vivo, 60 mg/kg, 3 weeks", "value": "grade 3 asymptomatic QTc prolongation"}, {"measurement": "patients with grade 2 fatigue", "setting": "[4]; in vivo", "value": "three"}, {"measurement": "tolerability", "setting": "[4]; in vivo, 45 mg/kg", "value": "well tolerated"}, {"measurement": "QT interval", "setting": "[4]; in vivo, 60 mg/kg", "value": "prolonged"}, {"measurement": "recommended phase II dose", "setting": "[4]; oral, days 1–14 of a 21-day cycle", "value": 45, "unit": "mg/kg"}, {"measurement": "patients with a decrease in p62 level at 24 hr", "setting": "[5]", "value": "Five of six"}, {"measurement": "patients with decreased FDG uptake by day 2 of therapy", "setting": "[6]; FDG-PET, dose level 2 or 3", "value": "Five of eight and five"}, {"measurement": "Day 2 SUV (ratio site/liver)", "setting": "[6]; patient 5, lung, dose level 2, chest, baseline 6.3", "value": 11.6}, {"measurement": "Day 2 SUV (ratio site/liver)", "setting": "[6]; patient 6, cervical, dose level 2, mediastinum, baseline 4.3", "value": 2}, {"measurement": "Day 2 SUV (ratio site/liver)", "setting": "[6]; patient 7, prostate, dose level 3, L1 vertebral body, baseline 1.2", "value": 1}, {"measurement": "Day 2 SUV (ratio site/liver)", "setting": "[6]; patient 8, prostate, dose level 3, ischium, baseline 2.8", "value": 2.0}, {"measurement": "Day 2 SUV (ratio site/liver)", "setting": "[6]; patient 11, prostate, dose level 2, ilium, baseline 3.8", "value": 3}]}]}
